Assay results collected from several papers.
Compare with care: the assays were run in different laboratories.
BTK: Tyrosine-protein kinase BTK (BTK, Homo sapiens, UniProt Q06187)
AKT2: RAC-beta serine/threonine-protein kinase (AKT2, Homo sapiens, UniProt P31751)

[2H]c1cc(C)c(NC(=O)c2cnc(Nc3cc(N4CC[C@@H](N)C4)nc(C)n3)s2)c(Cl)c1 — inhibition (BTK; enzyme activity, inhibitor, mobility shift; 1 nM): 52%
N#Cc1ccc(NC(=O)Nc2ccccc2)cc1 — remaining binding (Atypical kinase COQ8A, mitochondrial (COQ8A, Homo sapiens, UniProt Q8NI60); cell-free assay, competition with immobilised ligand; 25 µM): 96%
Cc1nc(Nc2ncc(C(=O)Nc3c(C)cccc3Cl)s2)cc(N2CC[C@@H](O)C2)n1 — inhibition (BTK; enzyme activity, inhibitor, mobility shift; 1 nM): 74%
O=C(COc1ccc(Cl)c(F)c1)NC12CC(NC(=O)c3cnc(C(F)F)cn3)(C1)C2 — inhibition (Translation initiation factor eIF2B subunit beta/Translation initiation factor eIF2B subunit delta (Homo sapiens, UniProt P49770+Q9UI10); ligand displacement, TR-FRET; 100 µM): 100%
[2H]c1cc(C)c(NC(=O)c2cnc(Nc3cc(N4CCCCC4)nc(C)n3)s2)c(Cl)c1 — inhibition (BTK; enzyme activity, inhibitor, mobility shift; 1 nM): 90%
Cc1cc(-c2ccnc3[nH]cc(F)c23)cc(F)c1[C@@]1(O)[C@H](C)CN(C2CCS(=O)(=O)CC2)C[C@@H]1C — remaining activity (AKT2; enzyme activity, inhibitor; 0.1 µM): 103%
NC/C(=C\F)COc1cccc(Cn2c(=S)[nH]c(=O)c3[nH]cnc32)c1 — inhibition (D(4) dopamine receptor (DRD4, Homo sapiens, UniProt P21917, del265-296); ligand displacement, radioligand; 10 µM): < 50%
Cc1cc(-c2ccnc3[nH]cc(F)c23)cc(F)c1[C@@]1(O)[C@H](C)CN(C(=O)CN)C[C@@H]1C — remaining activity (AKT2; enzyme activity, inhibitor; 0.1 µM): 113%
C[C@H](NC(=O)C(=O)Nc1ccccc1C(C)(C)C)C(=O)N[C@@H](CC(=O)O)C(=O)COc1c(F)c(F)cc(F)c1F — kinact/KI (Caspase-4 (Casp4, Mus musculus, UniProt P70343); enzyme activity, inhibitor): 448000 M⁻¹ s⁻¹
Cc1cc(O)c(-c2ccc([C@@H](C)CN(C)C)cc2)c2c1[nH]c(=O)c1sccc12 — inhibition ([Pyruvate dehydrogenase (acetyl-transferring)] kinase isozyme 1, mitochondrial (PDK1, Homo sapiens, UniProt Q15118); enzyme activity, inhibitor; 0.1 µM, lysate): -15.2%
COc1ccc2oc(-c3ccc4nc(N)oc4c3)c/c(=N\c3ccccc3NC(=O)CCN)c2c1 — remaining binding (BTK; binding; 1 µM): 96%
Cc1nc(Nc2ncc(C(=O)Nc3c(C)cccc3Cl)s2)cc(N2CC[C@@H](N)C2)n1 — inhibition (BTK; enzyme activity, inhibitor, mobility shift; 1 nM): 71%
C1=C/COCc2cc(ccc2OCCN2CCCC2)Nc2nccc(n2)-c2cccc(c2)COC/1 — remaining binding (Serine/threonine-protein kinase Nek11 (NEK11, Homo sapiens, UniProt Q8NG66); binding; 0.1 µM): 95%
CCCCC(=O)Nc1ccc(-c2ccc3ncn(CCC)c(=O)c3c2)cn1 — remaining binding (Mast/stem cell growth factor receptor Kit (KIT, Homo sapiens, UniProt P10721, V559D); binding, competition with immobilised ligand; 0.5 µM): 99%
C#Cc1cc(-c2cc(Nc3nc(N[C@@H](C)c4ccc(F)cn4)ncc3Cl)n[nH]2)ccc1C=O — inhibition (Mitogen-activated protein kinase kinase kinase 19 (MAP3K19, Homo sapiens, UniProt Q56UN5); enzyme activity, inhibitor; 0.2 µM): 3.1%
